We go through 14 compounds from ChEMBL document CHEMBL1147844, “Acridone derivatives: design, synthesis, and inhibition of breast cancer resistance protein ABCG2” (Bioorg Med Chem, 2007).

Series [1] deals with T1, Broad substrate specificity ATP-binding cassette transporter ABCG2 (Homo sapiens, UniProt Q9UNQ0).
T1 sequence (Q9UNQ0 whole entry): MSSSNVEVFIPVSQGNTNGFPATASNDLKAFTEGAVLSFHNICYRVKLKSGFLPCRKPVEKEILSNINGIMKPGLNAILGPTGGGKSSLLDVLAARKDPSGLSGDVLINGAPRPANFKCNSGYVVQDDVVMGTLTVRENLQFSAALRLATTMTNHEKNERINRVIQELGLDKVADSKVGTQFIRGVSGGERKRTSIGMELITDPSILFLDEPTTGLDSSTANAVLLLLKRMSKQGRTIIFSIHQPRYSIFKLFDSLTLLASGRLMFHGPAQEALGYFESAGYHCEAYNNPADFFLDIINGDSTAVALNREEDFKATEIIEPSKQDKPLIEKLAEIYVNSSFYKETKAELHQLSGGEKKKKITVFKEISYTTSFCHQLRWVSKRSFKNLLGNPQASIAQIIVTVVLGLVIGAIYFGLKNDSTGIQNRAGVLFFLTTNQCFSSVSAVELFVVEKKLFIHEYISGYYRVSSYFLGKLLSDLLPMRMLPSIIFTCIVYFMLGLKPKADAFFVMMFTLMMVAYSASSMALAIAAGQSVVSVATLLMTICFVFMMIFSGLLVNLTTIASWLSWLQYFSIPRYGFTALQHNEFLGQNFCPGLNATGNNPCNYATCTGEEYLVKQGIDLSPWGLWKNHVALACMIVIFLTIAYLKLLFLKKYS
Put plainly: Inhibition of ABCG2 expressed in HEK293 cells assessed as mitoxantrone-mediated efflux by flow cytometry. Format: cell-based. The gist of the method: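 HEK-293 cells transfected with human wild-type (R482) ABCG2, or empty-vector control cells, loaded with 5 µmol/L mitoxantrone for 30 min at 37 °C with or without a range of inhibitor concentrations (DMSO, 0.5% final). Cells washed in PBS, then kept 1 h in substrate-free medium with the same inhibitor level. Intracellular fluorescence read by flow cytometry. 100% = control minus ABCG2-cell mean fluorescence without inhibitor. IC50 derived.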
On the technique in general: A flow cytometer gives signals particle by particle.

In series [2] the target is T1, Broad substrate specificity ATP-binding cassette transporter ABCG2. Put plainly: Inhibition of ABCG2 expressed in HEK293 cells assessed as mitoxantrone-mediated efflux by flow cytometry relative to GF120918. Also noted: concentration or dose not given beside the values. Format: cell-based.

A value given as a limit tells only on which side of the number the result lay.

As a reminder, the IC50 is the point on the concentration scale where inhibition reaches its midpoint. Take `COc1ccc2[nH]c3ccccc3c(=O)c2c1OC`: the IC50 in series [1] is above 20 µM. As usually defined, the Inhibition is the change of the read-out against control, counted positive when it falls. As for `COc1cc(C(F)(F)F)cc2[nH]c3ccccc3c(=O)c12`, the Inhibition in series [2] turned out to be 81%. Also, the 50% inhibitory concentration (IC50) in series [1] worked out at 0.77 µM. Take `O=c1c2ccccc2[nH]c2ccc(O)cc12`: the IC50 in series [1] was above 20 µM.

Regarding `COc1cc(O)c2c(=O)c3ccccc3[nH]c2c1`, the 50% inhibitory concentration (IC50) in series [1] was above 20 µM. On the same count and under the same terms, the result for `O=c1c2ccccc2[nH]c2cc(C(F)(F)F)cc(O)c12` reads above 20 µM.

In the case of `COc1ccc(CCNC(=O)c2cccc3c(=O)c4ccccc4[nH]c23)cc1OC`, the Inhibition in series [2] turned out to be 90.2%. Moreover, the IC50 in series [1] turned out to be 0.45 µM. Consider `COc1ccc(CCNC(=O)c2cccc3c(=O)c4ccc(OC)cc4[nH]c23)cc1`, for which the Inhibition in series [2] amounted to 112.3%. In series [1], the IC50 came out at 0.56 µM. Consider `COc1ccc2c(=O)c3cccc(C(=O)NCCc4ccc(OC)c(OC)c4)c3[nH]c2c1`, for which the Inhibition in series [2] was 94.9%. The IC50 in series [1] turned out to be 1.38 µM. With `COc1cccc2[nH]c3ccccc3c(=O)c12`, the Inhibition in series [2] worked out at 74%. Moreover, the IC50 in series [1] was 6.3 µM. For `COc1cc(OC)c2c(=O)c3ccccc3[nH]c2c1`, in that order: 65% and 7.9 µM. As to `COc1ccc2[nH]c3ccccc3c(=O)c2c1`, the Inhibition in series [2] amounted to 66%. The IC50 in series [1] amounted to 4.8 µM. Regarding `COc1cc2c(cc1OC)CN(CCc1ccc(NC(=O)c3cccc4c(=O)c5cccc(OC)c5[nH]c34)cc1)CC2`, the Inhibition in series [2] is recorded as 100%. As to `COc1ccc(CCNC(=O)c2cccc3c(=O)c4ccccc4[nH]c23)cc1`, in series [2], the Inhibition was found to be 71.3%. The half-maximal inhibitory concentration (IC50) in series [1] came out at 0.35 µM. In the case of `O=c1c2ccccc2[nH]c2cccc(O)c12`, the IC50 in series [1] was above 20 µM.
